Most compounds without a hit are left out; they make up all but 2.3% or so of the library.
Myeloid diff MLP: compounds promoting myeloid differentiation; ER-HoxA9 myeloid progenitors, lysozyme-GFP differentiation, flow cytometry; calls only at 10 µM; hit rate 1% among 360,000; AID 624256;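 active = normalized GFP-positive differentiation at or above the plate's own cutoff, the solvent-only control mean plus 3 SD; inconclusive = no clear call, values can overlap the other calls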;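 also: cells exposed to compound for four days before flow analysis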
CSN deneddyl inh: inhibitors of human CSN-mediated cullin deneddylation. inhibition, % at 12.5 µM. hit rate 0.38% among 360,000. Purified CSN, SCF-Nedd8-OG deneddylation, fluorescence polarization. Q92905;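 active = pattern-corrected inhibition above about 35%, with an unprinted fluorescence ratio check between 0.5 and 1.5, limit read from the data, passing the limit was not always enough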;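 also: 0% = enzyme with substrate and 100% = substrate without enzyme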
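Assay system: purified human Csn5 enzyme expressed in HEK293T cells; measure: % inhibition; also added: SCFSkp2-Nedd8OG substrate at 10 nM final; technique: fluorescence polarization; times: reaction 90 min, room temperature; medium: Tris buffer pH 7.5, NaCl, DTT, Tween-20, trehalose, ovalbumin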
TPT1 inh: C. albicans TPT1 enzyme inhibition; hit rate 0.81% among 300,000; recombinant caTPT1, FP RNA substrate dephosphorylation; AID 1962; inhibition, % at 5 µM;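 active = inhibition above the mean of all tested compounds plus 3 SD, set per screening campaign, cut at about 24% in these data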;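 also: plate controls were DMSO alone for no effect and ferristatin control at 100 nM for full effect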
Rpn11 block: Rpn11 (human) deubiquitinase inhibition; inhibition, % at 20 µM; human 26S proteasome, Ub4-pepOG fluorescence polarization; 20S core pre-blocked with epoxomicin; hit rate 0.59% among 360,000; O00487;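 active = inhibition at 20 µM, scaled to each plate's controls, above about 33%, limit read from the data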
Target sequence (O00487 whole entry, looked up): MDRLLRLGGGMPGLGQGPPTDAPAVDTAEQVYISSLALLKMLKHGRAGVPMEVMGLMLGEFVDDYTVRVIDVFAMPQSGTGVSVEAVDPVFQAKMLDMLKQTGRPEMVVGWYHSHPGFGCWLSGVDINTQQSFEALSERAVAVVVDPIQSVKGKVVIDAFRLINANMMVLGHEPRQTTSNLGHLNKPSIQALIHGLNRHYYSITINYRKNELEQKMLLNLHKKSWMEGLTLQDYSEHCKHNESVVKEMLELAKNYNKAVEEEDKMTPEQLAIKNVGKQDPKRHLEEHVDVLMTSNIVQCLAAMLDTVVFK
HNF4A DNA FP: change in binding of human HNF4 alpha to DNA. P41235. HNF4a-FITC DNA binding, fluorescence polarization, 1 h. activity change, % at 10 µM. hit rate 0.3% among 360,000. AID 1224865; in the data active = activity change above about 30%, passing the limit was not always enough
TPT1 inh confirm: TPT1 (C. albicans) inhibition, confirmation; inhibition, % at 5 µM; recombinant caTPT1, fluorescence polarization, RNase T1 coupled; hit rate 74% among 2,400; shares compounds with TPT1 inh;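 active = inhibition above the primary screen limit, the mean inhibition of all tested compounds plus 3 SD, cut at about 25% in these data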
RNase T1 counter: counter-screen for TPT1 inhibitors: inhibitors of Aspergillus oryzae RNase T1 | inhibition, % at 5 µM | shares compounds with TPT1 inh | hit rate 83% among 2,400 | RNase T1 cleavage, fluorescence polarization, 1536-well | AID 2153;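 active = inhibition above the solvent-only control well mean plus 3 SD, limit set per screening run, cut at about 23% in these data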;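 also: plate controls were DMSO wells with enzyme for no effect and wells without RNase T1 for full effect; inhibitors block cleavage so intact labeled substrate keeps polarization high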
Target sequence (P00651 whole entry, looked up): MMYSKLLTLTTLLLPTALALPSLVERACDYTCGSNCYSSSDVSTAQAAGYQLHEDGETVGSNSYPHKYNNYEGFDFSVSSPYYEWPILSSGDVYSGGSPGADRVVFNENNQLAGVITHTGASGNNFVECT
Numbers without * were called inactive; i = inactive; ? = inconclusive; nt = no result given; + = active, no number.

SMILES	Myeloid diff MLP	CSN deneddyl inh	TPT1 inh	Rpn11 block	HNF4A DNA FP	TPT1 inh confirm	RNase T1 counter
COc1cc(-c2cc(=O)c3ccc(O)cc3o2)cc(OC)c1OC	i	-8	nt	-27	-8	nt	nt
CC(C)(C)c1ccc(C(=O)NNc2cc(N3CCCCC3)nc(N3CCCCC3)n2)cc1	i	1	45*	10	-5	10	12
N=C1/C(=C\c2coc3ccccc3c2=O)C(=O)N=C2SC(c3ccncc3)=NN12	i	70	79*	nt	52	71*	84*
CC(NC(=O)CC1Nc2ccccc2NC1=O)c1ccccc1 (stereo unspecified)	i	1	30*	16	4	39*	52*
Cc1ccc(S(=O)(=O)N2CCN(C(=O)c3ccc(-n4cncn4)c([N+](=O)[O-])c3)CC2)c(C)c1	i	-1	nt	0	-1	nt	nt
CC(C)(C)c1cnnn1-c1ccc(/C=N/Nc2ccc([N+](=O)[O-])cc2)cc1	i	1	26*	31	12	40*	53*
Cc1cc(=O)oc2cc(NC(=O)c3cccc(S(C)(=O)=O)c3)ccc12	i	1	4	-1	-2	nt	nt
CCOC(=O)C(C)Sc1nc(-c2ccco2)cc(C(F)(F)F)c1C#N (stereo unspecified)	i	3	26*	28	10	14	20
Cc1nc(SCc2nc3c(O)cccc3[nH]2)c2oc3ccccc3c2n1	i	-5	nt	-15	9	nt	nt
CCOC(=O)c1[nH]c2ccc(Cl)cc2c1NC(=O)/C=C/c1ccc2c(c1)OCO2	i	-6	-2	-3	-4	nt	nt
CC(=O)Nc1ccc(S(=O)(=O)N2CCCN(c3nc(C)cc(C)c3C#N)CC2)cc1	i	5	-6	-8	-1	nt	nt
O=C(N[C@@H]1CC[C@@H](CCNC(=O)C2CCOCC2)O[C@@H]1CO)c1ccncc1	i	0	nt	nt	6	nt	nt
CCc1ccccc1NC(=S)N(Cc1ccc(OC)cc1)CC1CCC(C(=O)O)CC1 (stereo unspecified)	i	-2	-3	0	0	nt	nt
Cn1cccc1C(=O)/C(C#N)=C/c1ccc(F)cc1	i	29	53*	nt	21	80*	96*
Cn1cccc1/C=C1\SC(=S)N(NC(=O)c2ccccc2)C1=O	i	34	89*	nt	86*	91*	111*
COc1ccc(C(=O)CC(c2ccccc2)S(=O)(=O)c2ccc(C)cc2)cc1 (stereo unspecified)	nt	nt	-2	nt	nt	nt	nt
COc1cc(/C=C2\C(=N)N3N=C(S(C)(=O)=O)SC3=NC2=O)ccc1OC(=O)c1cccs1	i	10	-4	10	6	nt	nt
CSc1nnc(C)c(/C=C/Nc2ccc(F)cc2)n1	i	-6	116*	35	17	101*	105*
CCCCn1c(-c2csc(C(C)C)c2)n[nH]c1=S	i	-12	61*	3	-2	6	8
Cc1nc(S/C(=C/c2ccc(-c3cccc(Cl)c3)o2)C(=O)O)n[nH]1	+	-6	25*	33	26	35*	48*
Cc1ccc(C2=NN(C(=O)CSc3nc4ncc(Cl)cc4[nH]3)C(c3ccco3)C2)cc1 (stereo unspecified)	i	3	11	9	-2	nt	nt
C[n+]1ccccc1/C=C/c1ccc(F)c(F)c1	i	-5	-1	2	-1	nt	nt
CCO/C=C1/C(=O)N(C)C(=O)c2cc(OC)ccc21	i	-1	39*	3	-2	55*	66*
Nc1c(C(=O)Nc2ccccc2)sc2nc(-c3ccco3)ccc12	i	29	18	21	13	nt	nt
CCCOc1ccc(/C=c2\sc3nc(-c4ccco4)nn3c2=O)cc1OCC	i	23	4	-11	-13	nt	nt
SMILES	Myeloid diff MLP	CSN deneddyl inh	TPT1 inh	Rpn11 block	HNF4A DNA FP	TPT1 inh confirm	RNase T1 counter
COC(=O)c1ccc(-c2sc3nc(N4CCOCC4)c4c(c3c2N)CCCC4)o1	nt	nt	58*	nt	nt	57*	68*
CCOc1ccc(S(=O)(=O)N(CC(=O)NN=C2CCN(C)CC2)c2ccc(C)cc2)cc1	i	0	nt	-21	-2	nt	nt
N=c1c(C(=O)NC2CCCC2)cc2c(=O)n3ccccc3nc2n1Cc1ccccc1	i	0	1	-9	2	nt	nt
Cc1nc(C)n(C(Oc2ccc(Cl)cc2Cl)C(=O)C(C)(C)C)n1 (stereo unspecified)	i	-2	-1	-1	4	nt	nt
COc1cc(/C=C2/C(=O)NN(c3cccc(C)c3)C2=O)cc([N+](=O)[O-])c1O	i	6	6	5	-14	nt	nt
O=C(CC12CC3CC(CC(C3)C1)C2)NCCN1CCOCC1	i	0	0	-5	0	nt	nt
CN(CC(=O)Nc1ccc(Cl)cc1)Cc1cc(=O)n2ccsc2n1	i	3	-2	-6	-3	nt	nt
O=C(C[n+]1cc(Br)cc2ccccc21)c1ccc(Br)cc1	i	4	27*	22	-1	36*	48*
COc1ccc(NC(=O)C(c2ccc(C#N)cc2)n2c(=O)c(-c3cc4ccccc4[nH]3)nc3ccccc32)cc1 (stereo unspecified)	i	10	nt	nt	21	nt	nt
CC(/C=C/c1ccc(N(C)C)cc1)=N\N=C(/N)SC1CC(=O)N(c2ccc(C(=O)O)cc2)C1=O (stereo unspecified)	+	13	26*	nt	40*	28*	43*
COc1cc2c(cc1OC)C(=Cc1ccc(N(C)C)cc1)C=C2	i	7	nt	-1	3	nt	nt
O=C(O)c1ccc(N/N=C/C2=C(N3CCOCC3)C(=C\c3ccccc3)/CC2)cc1	i	11	101*	nt	35*	119*	124*
CCOC(=O)c1sc(=NC(=O)c2cccc(OC)c2)n(C)c1C	i	-4	64*	4	-1	5	5
C=CCn1c(=O)/c(=C2/Sc3ccccc3N2CC)s/c1=C1/C(=O)NN=C1C	nt	nt	44*	nt	nt	48*	59*
Cn1cc(/C=C/c2cc[n+](C)cc2)c2cc(Cl)ccc21	?	0	60*	nt	93	68*	70*
COc1ccc(C2=C/C(=C\c3ccccc3OC(C)=O)C(=O)O2)cc1	i	3	13	3	1	nt	nt
O=c1[nH]c2cc3c(cc2cc1CN(Cc1cccs1)Cc1nnnn1Cc1ccco1)OCCO3	i	3	31*	-10	-3	11	15
O=C(N/N=C/c1ccc(-c2cccc(C(F)(F)F)c2)o1)c1ccccc1Br	i	17	39*	38	6	38*	49*
C=C(C)c1cccc(C(C)(C)NC(=O)NCC2CCCO2)c1 (stereo unspecified)	i	4	25*	7	2	8	9
C[C@]12C=CC(=O)C=C1CC[C@@H]1C2=CC[C@]2(C)[C@@H](C(=O)CN3CCN(c4cc(N5CCCC5)nc(N5CCCC5)n4)CC3)CC[C@@H]12	i	5	31*	34	6	29*	41*

Source: PubChem BioAssay (several laboratories)
